The subject of assay [1] is MT4. Briefly: The compound was evaluated for cytotoxicity in MT-4 cells. The class given is functional, Homo sapiens. The procedure, abridged: (§1)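 Uninfected cells (CEM-SS or MT-4, per line) were incubated with the drug in a microtiter XTT assay. Viability was expressed as percent of the uninfected drug-free control. CC50 is the concentration causing 50% cell death. Triplicates were run per plate on two sister plates, and the two plate values were averaged.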

Assay [2] has as its system MT4. Briefly: The compound was evaluated for inhibition of cytopathic effect of HIV-2ROD in MT-4 cells. The class given is functional, cell-based, Homo sapiens. Background: Protection from cytopathic effect is a common read-out in antiviral testing.
Assay [3] relates to CEM-SS. Briefly: The compound was evaluated for cytotoxicity in CEM-SS cells. The class given is functional, Homo sapiens. Put shortly:
as §1

In assay [4] the test system is MT4. Kind of assay: The compound was evaluated for inhibition of cytopathic effect of HIV-1 IIIB in MT-4 cells. The format is functional, cell-based, Homo sapiens.
Assay [5] relates to CEM-SS. Kind of assay: The compound was evaluated for inhibition of cytopathic effect of HIV-1 RF in CEM-SS cells. The format is functional, cell-based, Homo sapiens. Put shortly: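 XTT-based microtiter cytoprotection assay measuring protection from HIV-1-induced cytopathic effect, read as percent of the uninfected drug-free control. EC50 is the concentration giving 50% protection in infected cultures. Results were confirmed by cell-free supernatant reverse transcriptase and p24 levels. Each plate was run in triplicate, and the EC50 values from two sister plates were averaged.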

Assay [6] relates to CEM-SS. Kind of assay: The compound was evaluated for uM. The format is functional, cell-based, Homo sapiens.

Some results are limits rather than exact numbers.

For `CC(C)CCCC(C)[C@H]1CC[C@H]2[C@@H]3CCC4C[C@@H](CCC=C(c5cc(Cl)c(OCc6ccccc6C(=O)O)c(C(=O)O)c5)c5cc(Cl)c(OCc6ccccc6C(=O)O)c(C(=O)O)c5)CC[C@]4(C)[C@H]3CC[C@]12C` (stereo partly specified), the Cytotoxicity in assay [1] is 37 µM; in assay [3] it was more than 316 µM. Moreover, the half-maximal effective concentration (EC50) in assay [2] (Homo sapiens, MT4) is more than 37 µM; in assay [4] (Homo sapiens, MT4), more than 37 µM.
For the molecule `CC(C)CCCC(C)[C@H]1CC[C@H]2[C@@H]3CCC4C[C@@H](CCC=C(c5cc(Cl)c(OCc6cccc(C(=O)[O-])c6)c(C(=O)[O-])c5)c5cc(Cl)c(OCc6cccc(C(=O)[O-])c6)c(C(=O)[O-])c5)CC[C@]4(C)[C@H]3CC[C@]12C.[Na+].[Na+].[Na+].[Na+]` (stereo partly specified), the EC50 in assay [5] (cem-ss) is 7.6 µM; in assay [2] (mt4), more than 35 µM; in assay [4] (mt4) it was 2.4 µM. Also, the Cytotoxicity is 35 µM in assay [1] and more than 316 µM in assay [3].
Consider `CC(C)CCCC(C)[C@H]1CC[C@H]2[C@@H]3CCC4C[C@@H](CCC=C(c5cc(Cl)c(OCc6cccc([N+](=O)[O-])c6)c(C(=O)[O-])c5)c5cc(Cl)c(OCc6cccc([N+](=O)[O-])c6)c(C(=O)[O-])c5)CC[C@]4(C)[C@H]3CC[C@]12C.[Na+].[Na+]` (stereo partly specified), for which the half-maximal effective concentration (EC50) in assay [5] (Homo sapiens, CEM-SS) amounted to 21.5 µM; in assay [2] (mt4), 29 µM; in assay [4] (mt4), 48 µM. Besides, the Cytotoxicity in assay [1] was more than 125 µM; in assay [3] it was more than 316 µM.
`CC(C)CCCC(C)[C@H]1CC[C@H]2[C@@H]3CCC4C[C@@H](CCC=C(c5cc(Cl)c(OCc6cccc(C(=O)O)c6)c(C(=O)O)c5)c5cc(Cl)c(OCc6cccc(C(=O)O)c6)c(C(=O)O)c5)CC[C@]4(C)[C@H]3CC[C@]12C` (stereo partly specified): the concentration giving a half-maximal response (EC50) in assay [5] (Homo sapiens, CEM-SS) was 5.7 µM; in assay [2] (Homo sapiens, MT4), more than 29 µM; in assay [4] (Homo sapiens, MT4), 2.2 µM. The Cytotoxicity is 29 µM in assay [1] and more than 316 µM in assay [3].
For `CC(C)CCCC(C)[C@H]1CC[C@H]2[C@@H]3CCC4C[C@@H](CCC=C(c5cc(Cl)c(O)c(C(=O)O)c5)c5cc(Cl)c(O)c(C(=O)O)c5)CC[C@]4(C)[C@H]3CC[C@]12C` (stereo partly specified), the Cytotoxicity was more than 125 µM in assay [1] and more than 200 µM in assay [3]. Also, the EC50 in assay [2] (Homo sapiens, MT4) was found to be 4 µM; in assay [4] (Homo sapiens, MT4), 3 µM.
Turning to `CC(C)CCCC(C)[C@H]1CC[C@H]2[C@@H]3CCC4C[C@@H](CCC=C(c5cc(Cl)c(OCc6cccc([N+](=O)[O-])c6)c(C(=O)O)c5)c5cc(Cl)c(OCc6cccc([N+](=O)[O-])c6)c(C(=O)O)c5)CC[C@]4(C)[C@H]3CC[C@]12C` (stereo partly specified), the figures for the Cytotoxicity in assay [1] and in assay [3] were 97 µM and 16 µM, respectively. Also, the figures for the EC50 result in assay [6], in assay [2] (mt4) and in assay [4] (mt4) were “Not Active”, more than 125 µM and more than 125 µM, respectively.
In the case of `CC(C)CCCC(C)[C@H]1CC[C@H]2[C@@H]3CCC4C[C@@H](CCC=C(c5cc(Cl)c(OCc6ccc([N+](=O)[O-])cc6)c(C(=O)O)c5)c5cc(Cl)c(OCc6ccc([N+](=O)[O-])cc6)c(C(=O)O)c5)CC[C@]4(C)[C@H]3CC[C@]12C` (stereo partly specified), the Cytotoxicity in assay [1] was 83 µM; in assay [3] it was more than 316 µM. In addition, the EC50 entry in assay [6] was “Not Active”; in assay [2] (mt4), more than 83 µM; in assay [4] (Homo sapiens, MT4), more than 83 µM.
As for `CC(C)CCCC(C)[C@H]1CC[C@H]2[C@@H]3CCC4C[C@@H](CCC=C(c5cc(Cl)c(OCc6ccc([N+](=O)[O-])cc6)c(C(=O)[O-])c5)c5cc(Cl)c(OCc6ccc([N+](=O)[O-])cc6)c(C(=O)[O-])c5)CC[C@]4(C)[C@H]3CC[C@]12C.[Na+].[Na+]` (stereo partly specified), the EC50 came out at 78.2 µM in assay [5] (Homo sapiens, CEM-SS); 33 µM in assay [2] (mt4); 80 µM in assay [4] (mt4). The Cytotoxicity in assay [1] is more than 125 µM; in assay [3], more than 316 µM.
For `CC(C)CCCC(C)[C@H]1CC[C@H]2[C@@H]3CCC4C[C@@H](CCC=C(c5cc(Cl)c(OCc6ccccc6[N+](=O)[O-])c(C(=O)O)c5)c5cc(Cl)c(OCc6ccccc6[N+](=O)[O-])c(C(=O)O)c5)CC[C@]4(C)[C@H]3CC[C@]12C` (stereo partly specified), the Cytotoxicity in assay [1] is 108 µM; in assay [3], 66 µM. Besides, the EC50 entry in assay [6] is on record as “Not Active”.
Regarding `CC(C)CCCC(C)[C@H]1CC[C@H]2[C@@H]3CCC4C[C@@H](CCC=C(c5cc(Cl)c(OCc6ccccc6[N+](=O)[O-])c(C(=O)[O-])c5)c5cc(Cl)c(OCc6ccccc6[N+](=O)[O-])c(C(=O)[O-])c5)CC[C@]4(C)[C@H]3CC[C@]12C.[Na+].[Na+]` (stereo partly specified), the EC50 was 12.2 µM in assay [5] (Homo sapiens, CEM-SS); more than 125 µM in assay [2] (Homo sapiens, MT4); more than 125 µM in assay [4] (Homo sapiens, MT4). For the same molecule, the Cytotoxicity is 99 µM in assay [1] and more than 316 µM in assay [3].
For `CC(C)CCCC(C)[C@H]1CC[C@H]2[C@@H]3CCC4C[C@@H](CCC=C(c5cc(Cl)c(OCc6ccccc6C(=O)[O-])c(C(=O)[O-])c5)c5cc(Cl)c(OCc6ccccc6C(=O)[O-])c(C(=O)[O-])c5)CC[C@]4(C)[C@H]3CC[C@]12C.[Na+].[Na+].[Na+].[Na+]` (stereo partly specified), the EC50 is 17.9 µM in assay [5] (cem-ss), more than 52 µM in assay [2] (mt4) and 22.1 µM in assay [4] (mt4). In addition, the Cytotoxicity was 52 µM in assay [1] and more than 316 µM in assay [3].

In general, EC50 refers to the concentration needed to bring the measured effect to its halfway point. A low value points to greater potency.

These data come from ChEMBL document CHEMBL1132142, “Extension of the polyanionic cosalane pharmacophore as a strategy for increasing anti-HIV potency” (J Med Chem, 1999).
